Assay results as given in ChEMBL document CHEMBL4673212, “Investigation of synergistic antimicrobial effects of the drug combinations of meropenem and 1,2-benzisoselenazol-3(2H)-one derivatives on carbapenem-resistant Enterobacteriaceae producing NDM-1” (Eur J Med Chem, 2018).
The source made the active and inactive calls. The rule behind the calls is not given here.

Columns and labels:
[1] = tested on: Klebsiella pneumoniae; test: Growth inhibition of carbapenem-resistant Klebsiella pneumoniae isolate 14 harboring CTX-M-14, KPC-2 and SHV-12 by CLSI protocol based assay; format: functional
[2] = target: Metallo-beta-lactamase type 2 (Klebsiella pneumoniae) (UniProt C7C422); test: Binding affinity to denatured N-terminal His6-tagged Klebsiella pneumoniae NDM-1 expressed in Escherichia coli BL21 assessed as formation of compound-intact protein complex by measuring molecular weight measured after 20 mins by ESI-MS analysis
Metallo-beta-lactamase type 2 (Klebsiella pneumoniae), sequence (C7C422 whole entry, the tested form may be a part): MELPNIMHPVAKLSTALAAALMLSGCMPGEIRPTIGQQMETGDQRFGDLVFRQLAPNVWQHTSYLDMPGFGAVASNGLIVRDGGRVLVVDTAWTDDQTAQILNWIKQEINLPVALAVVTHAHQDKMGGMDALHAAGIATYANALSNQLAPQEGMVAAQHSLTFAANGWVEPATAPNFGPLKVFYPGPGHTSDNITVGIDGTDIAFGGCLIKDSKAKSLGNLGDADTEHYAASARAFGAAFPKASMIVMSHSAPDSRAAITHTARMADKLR
Method in brief: (§1)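 NDM-1 (20 µM) incubated 20 min with equimolar compound in 20 mM ammonium acetate. Native sample infused by nano-ESI with spray held ~20 min at 150 V. For the denatured sample, an equal volume of acetonitrile with 0.5% formic acid was added before syringe-pump loading at 5 µL/min. Complex formation was read from mass.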

[3] = tested on: L929; test: Cytotoxicity against mouse L929 cells assessed as effect on morphological changes at 0.13 to 2 mg/ml by microscopic analysis; format: cell-based; conditions: dose 0.13-2 mg/ml
Method in brief: (§2)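 HeLa and L929 cells were examined by microscopy for morphological change after incubation with compound at the MTT-assay concentrations.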

[4] = Toxicity in Galleria mellonella wax moth larve assessed as mortality at 2 mg/kg cotreated with 2 mg/kg meropenem relative to control; format: organism-based; conditions: in vivo, read-out: Activity
Method in brief: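 G. mellonella larvae (250–300 mg, n=10) infected in the hemocoel at the last left proleg with E. cloacae EL10 at 2.5 × 10^5 CFU/larva in PBS. Treatment was injected at the next left proleg 1 h from inoculation: vehicle, single agents at 10 mg/kg, or combinations at 2+2 or 10+10 mg/kg. Larvae were held at 37 °C and scored every 12 h for 48 h (no response to stimuli = dead). Log-rank test. Three independent experiments.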

[5] = target: Metallo-beta-lactamase type 2 (Klebsiella pneumoniae) (UniProt C7C422); test: Inhibition of wild type N-terminal His6-tagged Klebsiella pneumoniae NDM-1 expressed in Escherichia coli BL21 assessed as inactivation constant using nitrocefin as substrate measured after 30 mins
Method in brief: (§3)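 1 nM purified His6-NDM-1 was mixed with varying compound concentrations in 50 mM phosphate buffer ± 50 µM ZnSO4 with BSA. Nitrocefin was added at 7× Km and velocity read at 482 nm, in triplicate. ln(% residual activity) versus incubation time gave kobs, which was fitted hyperbolically against concentration for KI and kinact.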

[6] = tested on: Enterobacter cloacae; test: Potentiation of meropenem-induced antibacterial activity against carbapenem-resistant Enterobacter cloacae isolate 19 harboring CTX-M-14 and KPC-2 assessed as meropenem MIC by CLSI protocol based assay (Rvb >= 128 ug/ml); format: functional
[7] = tested on: HeLa; test: Cytotoxicity against human HeLa cells assessed as increase in cell viability at 2 mg/ml measured after 48 hrs by MTT assay; format: cell-based
Method in brief: (§4)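 MTT assay. HeLa or L929 cells were seeded at 1×10^4/well in DMEM with 10% FBS and grown 12 h at 37 °C. They were exposed to 0.13–2 mg/mL compound (DMSO stock) for 48 h, then given 0.5 mg/mL MTT for 3 h at 37 °C. Formazan was dissolved in DMSO and read at 490 nm. Survival % was blank-corrected against the 0.5% DMSO medium control.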

[8] = tested on: Escherichia coli; test: Potentiation of meropenem-induced antibacterial activity against carbapenem-resistant Escherichia coli isolate 45 assessed as meropenem MIC by CLSI protocol based assay (Rvb >= 128 ug/ml); format: functional
[9] = tested on: HeLa; test: Cytotoxicity against human HeLa cells assessed as effect on morphological changes at 0.13 to 2 mg/ml by microscopic analysis; format: cell-based; conditions: dose 0.13-2 mg/ml; method in brief: as §2
[10] = tested on: Enterobacter cloacae; test: Potentiation of meropenem-induced antibacterial activity against NDM-1 producing Enterobacter cloacae isolate 10 infected in Galleria mellonella assessed as increase in larvae survival at 10 mg/kg pretreated for 1hr with compound followed by bacterial infection and measured after 48 hrs (reference value: 20 %); format: functional; conditions: time 49 hrs
[11] = target: Metallo-beta-lactamase type 2 (Klebsiella pneumoniae) (UniProt C7C422); test: Inhibition of wild type N-terminal His6-tagged Klebsiella pneumoniae NDM-1 expressed in Escherichia coli BL21 assessed as residual activity preincubated for 20 mins by rapid high dilution method relative to control
Method in brief: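 Reversibility was tested by rapid high dilution: NDM-1 was preincubated 20 min with compound, then diluted. Residual nitrocefin hydrolysis was compared with an enzyme control lacking compound.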

[12] = tested on: HeLa; test: Cytotoxicity against human HeLa cells assessed as increase in cell viability at 0.13 to 2 mg/ml measured after 48 hrs by MTT assay relative to control; format: cell-based; conditions: dose 0.13-2 mg/ml; method in brief: as §4
[13] = tested on: Enterobacter cloacae; test: Potentiation of meropenem-induced antibacterial activity against carbapenem-resistant Enterobacter cloacae isolate 22 harboring CTX-M-14, TEM-1 and SHV-12 assessed as meropenem MIC by CLSI protocol based assay (Rvb >= 128 ug/ml); format: functional
[14] = target: Metallo-beta-lactamase type 2 (Klebsiella pneumoniae) (UniProt C7C422); test: Binding affinity to wild type N-terminal His6-tagged Klebsiella pneumoniae NDM-1 expressed in Escherichia coli BL21 assessed as formation of compound-intact protein complex by measuring molecular weight measured after 20 mins by ESI-MS analysis; method in brief: as §1
[15] = tested on: Klebsiella pneumoniae; test: Growth inhibition of carbapenem-resistant Klebsiella pneumoniae isolate 04 harboring CTX-M-14, VIM-1, TEM-1 and SHV-12 by CLSI protocol based assay; format: functional
[16] = tested on: Enterobacter cloacae; test: Potentiation of meropenem-induced antibacterial activity against carbapenem-resistant Enterobacter cloacae isolate 09 harboring CTX-M-3, CTX-M-14, TEM-1 and SHV-12 assessed as meropenem MIC by CLSI protocol based assay (Rvb >= 128 ug/ml); format: functional
[17] = target: Metallo-beta-lactamase type 2 (Klebsiella pneumoniae) (UniProt C7C422); test: (§5) Inhibition of wild type N-terminal His6-tagged Klebsiella pneumoniae NDM-1 expressed in Escherichia coli BL21 using nitrocefin as substrate measured after 30 mins; method in brief: as §3
[18] = target: T1, Metallo-beta-lactamase type 2 (Klebsiella pneumoniae, UniProt C7C422); test: as §5; method in brief: as §3
T1 sequence (C7C422 whole entry): as the sequence (C7C422 whole entry, the tested form may be a part) above

[19] = tested on: Enterobacter cloacae; test: Potentiation of meropenem-induced antibacterial activity against carbapenem-resistant Enterobacter cloacae isolate 07 harboring CTX-M-14, TEM-1 and SHV-12 assessed as meropenem MIC by CLSI protocol based assay (reference value: 64 ug/ml); format: functional
[20] = target: T1, Metallo-beta-lactamase type 2; test: Inhibition of wild type N-terminal His6-tagged Klebsiella pneumoniae NDM-1 expressed in Escherichia coli BL21 assessed as inhibition constant using nitrocefin as substrate measured after 30 mins; method in brief: as §3
[21] = target: Metallo-beta-lactamase type 2 (Klebsiella pneumoniae) (UniProt C7C422); test: Inhibition of wild type N-terminal His6-tagged Klebsiella pneumoniae NDM-1 expressed in Escherichia coli BL21 assessed as loss of zinc ion at enzyme active site leading to formation of compound-intact protein complex after 20 mins by ESI-MS analysis
Method in brief: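 Native mass analysis: 20 µM purified NDM-1 plus equimolar compound in 20 mM ammonium acetate, 20 min, then infused into nano-ESI source (spray ~20 min at 150 V). Adduct formation and zinc content were read from protein mass.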

[22] = tested on: L929; test: Cytotoxicity against mouse L929 cells assessed as increase in cell viability at 2 mg/ml measured after 48 hrs by MTT assay; format: cell-based; conditions: l929, 48 h; method in brief: as §4
[23] = tested on: Escherichia coli; test: Synergistic antibacterial activity against carbapenem-resistant Escherichia coli isolate 45 assessed as fractional inhibitory concentration index in presence of meropenem by CLSI protocol based assay; format: functional
Method in brief: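 FIC index from MICs of compound alone, meropenem alone, and the 1:1 (mass) compound–meropenem combination, read by eye after overnight incubation in a CLSI-based assay. FIC index = MICcombo/MICcpd + MICcombo/MICMem. FIC index ≤0.5 counted as synergy. At least triplicate assays. Clinical NDM-1 isolates for 17-39; E. coli TG1 carrying the IncX3 blaNDM-1 plasmid for 15.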

Compound	MIC [1] [µg/mL]	MIC [6] [µg/mL]	MIC [8] [µg/mL]	MIC [13] [µg/mL]	MIC [15] [µg/mL]	MIC [16] [µg/mL]	MIC [19] [µg/mL]	fractional inhibitory concentration index (FICI) [23]	other results
CC(C)(C)OC(=O)NCCn1[se]c2ccccc2c1=O	≥ 128	16	4	16	≥ 128	8	8	0.06	Activity [2]: 26200 Da; Activity [3]: Non-Toxic; mortality [4]: 100%; Kinact [5]: 0.068 min⁻¹; Activity [7]: Non-Toxic; Activity [9]: Non-Toxic; Activity [10]: 60%; Activity [11]: 40%; Activity [12]: 70%; Activity [14]: 26300 Da; inhibition [17]: Dose-dependent effect; IC50 [18]: 13 µM; Ki [20]: 17 µM; inhibition [21]: Active; Activity [22]: Non-Toxic
O=c1c2ccccc2[se]n1-c1ccccc1 [EBSELEN]	≥ 128	≥ 128	16	≥ 128	≥ 128	≥ 128	16	0.25	–
